Assay results reported in ChEMBL document CHEMBL1136914, “Synthesis and structure-activity relationships of bengazole A analogs” (2009).
Values after ≈ are worked out from the molar mass of the structure shown. Active and inactive are the calls of the source. The calls are words filed in the database; no cut-off is given here.

How the values were obtained:
Pichia kudriavzevii [1] = assay: Antifungal activity against Candida krusei at 300 ug/disk by disk diffusion assay; type: functional; details: read-out: IZ
Method in brief: (§1)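 Disk diffusion on agar; test material applied as μg per paper disk (doses up to 300 μg/disk); activity read as zone of growth inhibition in mm.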

Candida albicans [2] = assay: Antifungal activity against fluconazole-resistant Candida albicans CDFR1 […]; type: functional
Pichia kudriavzevii [3] = assay: Antifungal activity against Candida krusei after 48 hrs by microbroth dilution method; type: functional
Method in brief: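 Microbroth dilution MIC in RPMI medium at 37 °C, with incubation extended to 48 h; MIC given in μg/mL.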

Candida albicans [4] = assay: Antifungal activity against Candida albicans isolate 96-489 after 24 hrs by microbroth dilution method; type: functional; details: isolate 96-489, 24 h
Method in brief: (§2)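 Microbroth dilution MIC in RPMI medium, incubated at 37 °C for 24 h; MIC reported in μg/mL.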

Nakaseomyces glabratus [5] = assay: Antifungal activity against fluconazole-resistant Candida glabrata at 5 ug/disk by disk diffusion assay; type: functional; details: read-out: IZ
Method in brief: (§3)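 Agar disk diffusion against a panel of five Candida species, including fluconazole-resistant strains. Compound was applied per disk at doses up to 300 μg/disk. Activity was read as the diameter of the zone of growth inhibition, in mm.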

Candida albicans [6] = assay: Antifungal activity against fluconazole-resistant Candida albicans CDFR1 at 5 ug/disk by disk diffusion assay; type: functional; details: read-out: IZ; method in brief: as §3
Candida albicans [7] = assay: Antifungal activity against Candida albicans ATCC 14503 after 24 hrs by microbroth dilution method; type: functional; details: ATCC 14503, 24 h; method in brief: as §2
Candida albicans [8] = assay: Antifungal activity against Candida albicans isolate 96-489 at 5 ug/disk by disk diffusion assay; type: functional; details: read-out: IZ; method in brief: as §1
Candida albicans [9] = assay: Antifungal activity against Candida albicans ATCC 14503 at 5 ug/disk by disk diffusion assay; type: functional; details: read-out: IZ; method in brief: as §1
Pichia kudriavzevii [10] = assay: Antifungal activity against Candida krusei at 5 ug/disk by disk diffusion assay; type: functional; details: read-out: IZ; method in brief: as §1
Nakaseomyces glabratus [11] = assay: Antifungal activity against Candida glabrata up to 300 ug/disk by paper disk diffusion assay; type: functional, organism-based; method in brief: as §1
Candida albicans [12] = assay: Antifungal activity against Candida albicans ATCC 14503 up to 300 ug/disk by paper disk diffusion assay; type: functional, organism-based; method in brief: as §1
Pichia kudriavzevii [13] = assay: Antifungal activity against Candida krusei up to 300 ug/disk by paper disk diffusion assay; type: functional, organism-based; method in brief: as §1
Candida albicans [14] = assay: Antifungal activity against Candida albicans isolate 96-489 up to 300 ug/disk by paper disk diffusion assay; type: functional, organism-based; method in brief: as §1
Candida albicans [15] = assay: Antifungal activity against Candida albicans ATCC 14503 at 300 ug/disk by disk diffusion assay; type: functional; details: read-out: IZ; method in brief: as §1
Candida albicans [16] = assay: Antifungal activity against Candida albicans isolate 96-489 at 300 ug/disk by disk diffusion assay; type: functional; details: read-out: IZ; method in brief: as §3
Nakaseomyces glabratus [17] = assay: Antifungal activity against fluconazole-resistant Candida glabrata at 300 ug/disk by disk diffusion assay; type: functional; details: read-out: IZ; method in brief: as §3
Candida albicans [18] = assay: Antifungal activity against fluconazole-resistant Candida albicans CDFR1 at 300 ug/disk by disk diffusion assay; type: functional; details: read-out: IZ; method in brief: as §3
Escherichia coli = assay: Antibacterial activity against Escherichia coli; type: functional, organism-based
Candida albicans [19] = assay: Antifungal activity against Candida albicans ATCC 14503 at 10 ug/disk by disk diffusion assay; type: functional; details: read-out: IZ; method in brief: as §3
Staphylococcus aureus = assay: Antibacterial activity against Staphylococcus aureus; type: functional, organism-based
Candida albicans [20] = assay: Antifungal activity against fluconazole-resistant Candida albicans CDFR1 at 10 ug/disk by disk diffusion assay; type: functional; details: read-out: IZ; method in brief: as §3
Pichia kudriavzevii [21] = assay: Antifungal activity against Candida krusei at 10 ug/disk by disk diffusion assay; type: functional; details: read-out: IZ; method in brief: as §1
Candida albicans [22] = assay: Antifungal activity against Candida albicans ATCC 14503; type: functional
Pseudomonas aeruginosa = assay: Antibacterial activity against Pseudomonas aeruginosa; type: functional, organism-based
Candida albicans [23] = assay: Antifungal activity against Candida albicans isolate 96-489 at 10 ug/disk by disk diffusion assay; type: functional; details: read-out: IZ; method in brief: as §1
Nakaseomyces glabratus [24] = assay: Antifungal activity against fluconazole-resistant Candida glabrata at 10 ug/disk by disk diffusion assay; type: functional; details: read-out: IZ; method in brief: as §3

SMILES	zone of inhibition at 300 µg/disc (Pichia kudriavzevii [1]) [mm]	MIC (Candida albicans [2]) [µg/mL]	Activity (Nakaseomyces glabratus [11])	Activity (Candida albicans [12])	Activity (Pichia kudriavzevii [13])	Activity (Candida albicans [14])	zone of inhibition at 300 µg/disc (Candida albicans [15]) [mm]	zone of inhibition at 300 µg/disc (Candida albicans [16]) [mm]	zone of inhibition at 300 µg/disc (Nakaseomyces glabratus [17]) [mm]	other results
CSc1ncc(C(O)C(C)(C)C)o1 (stereo not given)	0									
C[C@@H]1[C@H](O)[C@@H](C)/C=C/C=C/C=C/C=C/C=C/C=C/C=C/[C@H](O[C@@H]2O[C@H](C)[C@@H](O)[C@H](N)[C@@H]2O)C[C@@H]2O[C@](O)(C[C@@H](O)C[C@@H](O)[C@H](O)CC[C@@H](O)C[C@@H](O)CC(=O)O[C@H]1C)C[C@H](O)[C@H]2C(=O)O [AMPHOTERICIN B]		> 32								MIC (Pichia kudriavzevii [3]): 0.25 µg/mL (≈ 0.271 µM); MIC (Candida albicans [4]): 0.5 µg/mL (≈ 0.541 µM); zone of inhibition at 5 µg/disc (Nakaseomyces glabratus [5]): 19 mm; zone of inhibition at 5 µg/disc (Candida albicans [6]): 23 mm; MIC (Candida albicans [7]): 0.5 µg/mL (≈ 0.541 µM); zone of inhibition at 5 µg/disc (Candida albicans [8]): 12 mm; zone of inhibition at 5 µg/disc (Candida albicans [9]): 22 mm; zone of inhibition at 5 µg/disc (Pichia kudriavzevii [10]): 15 mm
CCCC(O[Si](C)(C)C(C)(C)C)c1coc(C(O)c2ccccc2)n1 (stereo not given)			inactive	inactive	inactive	inactive				
CSc1ncc(C(O)c2ccc(Br)cc2)o1 (stereo not given)	9						13	12		MIC (Pichia kudriavzevii [3]): 4 µg/mL (≈ 13.3 µM); MIC (Candida albicans [4]): 8 µg/mL (≈ 26.7 µM); MIC (Candida albicans [7]): 4 µg/mL (≈ 13.3 µM)
CCCCCCCCCCCCCC(=O)OC(c1ccc(Br)cc1)c1cnc(SC)o1 (stereo not given)	0	> 32					0	0	0	MIC (Pichia kudriavzevii [3]): > 64 µg/mL; MIC (Candida albicans [4]): > 64 µg/mL; zone of inhibition at 300 µg/disc (Candida albicans [18]): 0 mm; MIC (Candida albicans [7]): > 64 µg/mL
OC(c1ccc2ccccc2c1)c1cnco1 (stereo not given)	7.5						10			MIC (Pichia kudriavzevii [3]): > 64 µg/mL; MIC (Candida albicans [4]): 32 µg/mL (≈ 142 µM); MIC (Candida albicans [7]): > 64 µg/mL
CSc1ncc(C(O)c2ccccc2)o1 (stereo not given)	9						10			
CCCCCCCCCCCCCC(=O)OC(c1ccco1)c1nc(C(CCC)O[Si](C)(C)C(C)(C)C)co1 (stereo not given)			inactive	inactive	inactive	inactive				
CCCC(O[Si](C)(C)C(C)(C)C)c1coc(C(O)c2cnco2)n1 (stereo not given)			inactive	inactive	inactive	inactive				
CCCCCCCCCCCCCC(=O)OC(c1ccco1)c1nc(C(O)CCC)co1 (stereo not given)			inactive	inactive	inactive	inactive				
CCCCCCCCCCCCCC(=O)O[C@@H](c1cnco1)c1nc([C@@H](O)C[C@@H](O)[C@@H](O)[C@@H](C)O)co1 [BENGAZOLE A]		> 32								Activity (Escherichia coli): inactive; zone of inhibition at 10 µg/disc (Candida albicans [19]): 50 mm; Activity (Staphylococcus aureus): inactive; zone of inhibition at 10 µg/disc (Candida albicans [20]): 50 mm; MIC (Candida albicans [4]): 1 µg/mL (≈ 1.91 µM); zone of inhibition at 10 µg/disc (Pichia kudriavzevii [21]): 35 mm; MIC (Candida albicans [22]): 1 µg/mL (≈ 1.91 µM); Activity (Pseudomonas aeruginosa): inactive; zone of inhibition at 10 µg/disc (Candida albicans [23]): 15 mm; MIC (Candida albicans [7]): 1 µg/mL (≈ 1.91 µM); zone of inhibition at 10 µg/disc (Nakaseomyces glabratus [24]): 15 mm
OC(c1ccccc1)c1cnco1 (stereo not given)	9						10			
C[C@@H](O[Si](C)(C)C(C)(C)C)[C@@H]1OC(C)(C)O[C@@H]1C[C@@H](O)c1cocn1	0	> 32					8	0	0	zone of inhibition at 300 µg/disc (Candida albicans [18]): 0 mm
CCCCCCCCCCCCCC(=O)OC(c1cnco1)C(C)(C)C (stereo not given)	0	> 32					0	0	0	zone of inhibition at 300 µg/disc (Candida albicans [18]): 0 mm
CCCCCCCCCCCCCC(=O)OC(c1cnco1)c1nc(C(CCC)O[Si](C)(C)C(C)(C)C)co1 (stereo not given)			inactive	inactive	inactive	inactive				
CCCCCCCCCCCCCC(=O)OC(c1ccc2ccccc2c1)c1cnc(SC)o1 (stereo not given)										MIC (Pichia kudriavzevii [3]): > 64 µg/mL; MIC (Candida albicans [4]): > 64 µg/mL; MIC (Candida albicans [7]): > 64 µg/mL
CCCCCCCCCCCCCC(=O)OC(c1ccc2ccccc2c1)c1cnco1 (stereo not given)										MIC (Pichia kudriavzevii [3]): > 64 µg/mL; MIC (Candida albicans [4]): > 64 µg/mL; MIC (Candida albicans [7]): > 64 µg/mL
CCCCCCCCCCCCCC(=O)OC(c1ccccc1)c1cnco1 (stereo not given)	0	> 32					0	0	0	zone of inhibition at 300 µg/disc (Candida albicans [18]): 0 mm
C[C@@H](O[Si](C)(C)C(C)(C)C)[C@@H]1OC(C)(C)O[C@@H]1C[C@H](O)c1cocn1	9	> 32					10	0	0	zone of inhibition at 300 µg/disc (Candida albicans [18]): 0 mm
CCCC(O[Si](C)(C)C(C)(C)C)c1coc(C(O)c2ccco2)n1 (stereo not given)			inactive	inactive	inactive	inactive				
COc1ccc(C(O)c2cnc(SC)o2)cc1 (stereo not given)	0						8	0		
CCCCCCCCCCCCCC(=O)OC(c1cnco1)c1nc(C(O)CCC)co1 (stereo not given)			inactive	inactive	inactive	inactive				
CC(C)(C)C(O)c1cocn1 (stereo not given)	0	> 32					0	0	0	zone of inhibition at 300 µg/disc (Candida albicans [18]): 0 mm
CCCCCCCCCCCCCC(=O)OC(c1ccccc1)c1cnc(SC)o1 (stereo not given)	0	> 32					0	0	0	zone of inhibition at 300 µg/disc (Candida albicans [18]): 0 mm
O=Cc1cocn1		> 32							10	
CCCCCCCCCCCCCC(=O)OC(c1cnc(SC)o1)C(C)(C)C (stereo not given)	0	> 32					0	0	0	zone of inhibition at 300 µg/disc (Candida albicans [18]): 0 mm
CCCCCCCCCCCCCC(=O)OC(c1ccccc1)c1nc(C(CCC)O[Si](C)(C)C(C)(C)C)co1 (stereo not given)			inactive	inactive	inactive	inactive				
CCCCCCCCCCCCCC(=O)OC(c1ccccc1)c1nc(C(O)CCC)co1 (stereo not given)			inactive	inactive	inactive	inactive				
